The record followed here is ChEMBL document CHEMBL3232894, “Discovery of AMG 925, a FLT3 and CDK4 dual kinase inhibitor with preferential affinity for the activated state of FLT3” (J Med Chem, 2014).

SMILES strings stand for the structures. pIC50: −log10 of the molar value.

CYP3A4, sequence (P08684 whole entry): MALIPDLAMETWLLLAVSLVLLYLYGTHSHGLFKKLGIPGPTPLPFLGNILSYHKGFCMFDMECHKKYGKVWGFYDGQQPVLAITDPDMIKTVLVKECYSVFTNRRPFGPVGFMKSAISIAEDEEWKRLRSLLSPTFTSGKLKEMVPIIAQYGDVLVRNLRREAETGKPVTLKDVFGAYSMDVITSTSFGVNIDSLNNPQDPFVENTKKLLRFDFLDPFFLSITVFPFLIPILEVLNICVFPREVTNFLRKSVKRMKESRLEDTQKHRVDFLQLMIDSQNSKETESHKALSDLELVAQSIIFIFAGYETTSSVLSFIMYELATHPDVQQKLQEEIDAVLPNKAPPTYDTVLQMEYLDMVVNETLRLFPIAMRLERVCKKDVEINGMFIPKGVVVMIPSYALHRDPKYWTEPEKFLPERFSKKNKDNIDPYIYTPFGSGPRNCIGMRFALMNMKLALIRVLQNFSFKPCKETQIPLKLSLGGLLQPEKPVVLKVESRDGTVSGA
Cytochrome P450 3A4, sequence (P08684 whole entry): as above

In the first data set the test system is COLO 205. Put plainly: Antiproliferative activity against Rb-positive human COLO205 cells assessed as incorporation of [14C]thymidine into DNA after 72 hrs by beta-plate counting analysis.
Details: not given
Take `c1cc2c3cnc(Nc4ccc(N5CCNCC5)cn4)nc3n(C3CCCCC3)c2cn1`: the pIC50 (commonly the IC50 on a negative log10 scale, so that one unit is a factor of ten) was 7.49.
On the same count and under the same terms, with `CS(=O)(=O)CC1CCN(c2ccc(Nc3ncc4c5ccncc5n([C@H]5CC[C@H](C)CC5)c4n3)nn2)CC1` the figure was 7.72; with `C[C@H]1CC[C@H](n2c3cnccc3c3cnc(Nc4ccc(N5CCNCC5)nc4)nc32)CC1`, 8.15; with `C[C@H]1CC[C@H](n2c3cnccc3c3cnc(Nc4ccc(N5CCNCC5)nn4)nc32)CC1`, 7.66.
With `c1cc2c3cnc(Nc4ccc(N5CCNCC5)cn4)nc3n(C3CCCC3)c2cn1`, the pIC50 is 7.60.
Still for that read-out and setting: next, `C[C@@H](CO)n1c2cnccc2c2cnc(Nc3ccc(N4CCNCC4)cn3)nc21`: 5.91; `C[C@H]1CC[C@H](n2c3cnccc3c3cnc(Nc4ccc(N5CCNCC5)cn4)nc32)CC1`: 7.70.
On the same count and under the same terms, next, `O=c1[nH]ccc2c3cnc(Nc4ccc(N5CCNCC5)cn4)nc3n(C3CCCC3)c12`: 6.92; `Cc1nccc2c3cnc(Nc4ccc(N5CCNCC5)cn4)nc3n(C3CCCC3)c12`: 6.55.

Another data set deals with Cyclin-dependent kinase 1/cyclin B1 (Homo sapiens, UniProt P06493). Put plainly: Inhibition of CDK1/cyclin B (unknown origin) using histone H1 as substrate after 60 mins by scintillation counting analysis in presence of [r-33P]ATP.
Cyclin-dependent kinase 1/cyclin B1, sequence (P06493 whole entry): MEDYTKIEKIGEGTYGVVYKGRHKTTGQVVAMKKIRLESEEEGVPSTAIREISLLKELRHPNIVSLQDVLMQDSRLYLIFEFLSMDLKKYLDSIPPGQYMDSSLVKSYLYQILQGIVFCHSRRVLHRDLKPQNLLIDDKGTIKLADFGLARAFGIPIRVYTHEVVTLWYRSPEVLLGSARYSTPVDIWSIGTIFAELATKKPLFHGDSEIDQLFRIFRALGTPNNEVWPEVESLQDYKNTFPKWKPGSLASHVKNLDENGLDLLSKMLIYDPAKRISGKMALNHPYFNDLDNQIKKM
Cyclin-dependent kinase 1/cyclin B1, sequence (P14635 whole entry, further chain): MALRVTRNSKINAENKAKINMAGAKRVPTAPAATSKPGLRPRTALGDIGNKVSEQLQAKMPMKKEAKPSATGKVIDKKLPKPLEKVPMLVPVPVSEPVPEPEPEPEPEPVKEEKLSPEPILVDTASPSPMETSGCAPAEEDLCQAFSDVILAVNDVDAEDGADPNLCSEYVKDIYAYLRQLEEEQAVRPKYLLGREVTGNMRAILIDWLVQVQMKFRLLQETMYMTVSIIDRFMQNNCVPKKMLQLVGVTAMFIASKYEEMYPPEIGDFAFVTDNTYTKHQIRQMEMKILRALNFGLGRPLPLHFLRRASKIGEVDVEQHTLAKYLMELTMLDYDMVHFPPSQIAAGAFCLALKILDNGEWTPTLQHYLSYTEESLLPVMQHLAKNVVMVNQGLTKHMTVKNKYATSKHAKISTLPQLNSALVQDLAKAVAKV
Details: not given
The class given is protein-complex assay.
`c1cc2c3cnc(Nc4ccc(N5CCNCC5)cn4)nc3n(C3CCCCC3)c2cn1`: the pIC50 is 5.19.
Consider `CS(=O)(=O)CC1CCN(c2ccc(Nc3ncc4c5ccncc5n([C@H]5CC[C@H](C)CC5)c4n3)nn2)CC1`, for which the pIC50 is 5.40.
Still for that read-out and setting: next, `C[C@H]1CC[C@H](n2c3cnccc3c3cnc(Nc4ccc(N5CCNCC5)nc4)nc32)CC1`: 7.62; `C[C@H]1CC[C@H](n2c3cnccc3c3cnc(Nc4ccc(N5CCNCC5)nn4)nc32)CC1`: 5.82; `c1cc2c3cnc(Nc4ccc(N5CCNCC5)cn4)nc3n(C3CCCC3)c2cn1`: 5.52.
Same read-out and setting: next, `C[C@@H](CO)n1c2cnccc2c2cnc(Nc3ccc(N4CCNCC4)cn3)nc21`: 4.89; `C[C@H]1CC[C@H](n2c3cnccc3c3cnc(Nc4ccc(N5CCNCC5)cn4)nc32)CC1`: 5.58.
Still for that read-out and setting: next, `O=c1[nH]ccc2c3cnc(Nc4ccc(N5CCNCC5)cn4)nc3n(C3CCCC3)c12`: 5.00.
With `Cc1nccc2c3cnc(Nc4ccc(N5CCNCC5)cn4)nc3n(C3CCCC3)c12`, the pIC50 is 5.65.

The target in another data set is T1, Receptor-type tyrosine-protein kinase FLT3 (Homo sapiens, UniProt P36888).
T1 sequence (P36888 whole entry): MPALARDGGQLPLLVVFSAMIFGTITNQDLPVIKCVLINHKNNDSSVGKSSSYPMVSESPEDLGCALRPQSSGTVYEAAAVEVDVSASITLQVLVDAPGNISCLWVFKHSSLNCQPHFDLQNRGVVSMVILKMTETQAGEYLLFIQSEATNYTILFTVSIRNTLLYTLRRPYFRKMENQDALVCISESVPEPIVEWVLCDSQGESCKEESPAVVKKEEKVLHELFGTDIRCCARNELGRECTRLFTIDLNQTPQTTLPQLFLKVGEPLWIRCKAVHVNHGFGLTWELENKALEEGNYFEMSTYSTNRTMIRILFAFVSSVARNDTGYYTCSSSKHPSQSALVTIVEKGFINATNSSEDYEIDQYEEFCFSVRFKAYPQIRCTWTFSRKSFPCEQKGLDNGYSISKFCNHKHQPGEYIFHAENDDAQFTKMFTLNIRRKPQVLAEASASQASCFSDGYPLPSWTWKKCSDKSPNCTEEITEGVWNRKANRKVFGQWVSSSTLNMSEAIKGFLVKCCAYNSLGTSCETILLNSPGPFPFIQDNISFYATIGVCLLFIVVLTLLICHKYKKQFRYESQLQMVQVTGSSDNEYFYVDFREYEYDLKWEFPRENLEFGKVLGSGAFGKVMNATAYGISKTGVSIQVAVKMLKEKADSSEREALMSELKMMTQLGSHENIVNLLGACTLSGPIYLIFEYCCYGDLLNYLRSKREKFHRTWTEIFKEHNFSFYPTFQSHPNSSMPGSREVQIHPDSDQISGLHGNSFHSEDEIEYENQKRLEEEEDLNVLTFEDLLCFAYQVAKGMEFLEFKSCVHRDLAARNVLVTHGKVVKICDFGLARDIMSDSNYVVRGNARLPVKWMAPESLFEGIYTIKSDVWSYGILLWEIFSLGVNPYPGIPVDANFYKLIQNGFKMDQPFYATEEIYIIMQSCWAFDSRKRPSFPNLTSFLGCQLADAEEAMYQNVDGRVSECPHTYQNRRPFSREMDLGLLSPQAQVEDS
Put plainly: Inhibition of GST-fused human FLT3 cytoplasmic domain (amino acids 564 to 993) using Ulight-JAK1 as substrate after 1 hr by TR-FRET assay.
Details: not given
(In TR-FRET formats the signal depends on donor and acceptor labels being close together.)
The compound `c1cc2c3cnc(Nc4ccc(N5CCNCC5)cn4)nc3n(C3CCCCC3)c2cn1` gave a pIC50 of 8.70.
Same read-out and setting: next, `CS(=O)(=O)CC1CCN(c2ccc(Nc3ncc4c5ccncc5n([C@H]5CC[C@H](C)CC5)c4n3)nn2)CC1`: 8.10.
The same measure, in the same setting: next, `C[C@H]1CC[C@H](n2c3cnccc3c3cnc(Nc4ccc(N5CCNCC5)nc4)nc32)CC1`: 9.52; `C[C@H]1CC[C@H](n2c3cnccc3c3cnc(Nc4ccc(N5CCNCC5)nn4)nc32)CC1`: 8.22.
The same measure, in the same setting: next, `c1cc2c3cnc(Nc4ccc(N5CCNCC5)cn4)nc3n(C3CCCC3)c2cn1`: 7.85; `C[C@@H](CO)n1c2cnccc2c2cnc(Nc3ccc(N4CCNCC4)cn3)nc21`: 7.37.
Consider `C[C@H]1CC[C@H](n2c3cnccc3c3cnc(Nc4ccc(N5CCNCC5)cn4)nc32)CC1`, for which the pIC50 was 8.70.
On the same count and under the same terms, next, `O=c1[nH]ccc2c3cnc(Nc4ccc(N5CCNCC5)cn4)nc3n(C3CCCC3)c12`: 7.77; `Cc1nccc2c3cnc(Nc4ccc(N5CCNCC5)cn4)nc3n(C3CCCC3)c12`: 7.66.

System in another data set: not listed separately
Put plainly: Oral bioavailability in rat. To be noted: in vivo. The class given is ADME, organism-based. A digest of the protocol:
(§1)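 Intravenous and oral (gavage, solution) PK in rat, dog and cynomolgus monkey. The rat vehicle for both routes was water/acetate/tween at pH 4, 96/3/1 (v/v/v). Dog and monkey iv doses used 40% PG aqueous solution at pH 2, and their oral doses used 20% captisol aqueous solution.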
Turning to `CS(=O)(=O)CC1CCN(c2ccc(Nc3ncc4c5ccncc5n([C@H]5CC[C@H](C)CC5)c4n3)nn2)CC1`, the bioavailability (as a rule, the share of a dose that reaches the circulation, judged against a reference dose that is usually intravenous) stood at 23%.
Same read-out and setting: with `C[C@H]1CC[C@H](n2c3cnccc3c3cnc(Nc4ccc(N5CCNCC5)nn4)nc32)CC1` the figure was 11%.
Consider `c1cc2c3cnc(Nc4ccc(N5CCNCC5)cn4)nc3n(C3CCCC3)c2cn1`, for which the bioavailability was 9.4%.

In another data set the target is Cyclin-dependent kinase 4/cyclin D1 (Homo sapiens, UniProt P11802). Put plainly: Inhibition of CDK4/cyclin D1 (unknown origin) using Rb as substrate after 60 mins by scintillation counting analysis in presence of [r-33P]ATP.
Cyclin-dependent kinase 4/cyclin D1, sequence (P11802 whole entry): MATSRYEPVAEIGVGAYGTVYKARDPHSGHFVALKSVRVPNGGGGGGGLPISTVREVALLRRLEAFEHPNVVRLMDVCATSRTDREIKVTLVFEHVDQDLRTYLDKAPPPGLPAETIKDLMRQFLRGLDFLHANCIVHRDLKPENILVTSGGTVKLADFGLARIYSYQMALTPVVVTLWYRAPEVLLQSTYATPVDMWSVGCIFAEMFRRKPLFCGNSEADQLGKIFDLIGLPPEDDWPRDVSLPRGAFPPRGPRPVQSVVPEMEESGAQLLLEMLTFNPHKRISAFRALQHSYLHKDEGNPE
Cyclin-dependent kinase 4/cyclin D1, sequence (P24385 whole entry, further chain): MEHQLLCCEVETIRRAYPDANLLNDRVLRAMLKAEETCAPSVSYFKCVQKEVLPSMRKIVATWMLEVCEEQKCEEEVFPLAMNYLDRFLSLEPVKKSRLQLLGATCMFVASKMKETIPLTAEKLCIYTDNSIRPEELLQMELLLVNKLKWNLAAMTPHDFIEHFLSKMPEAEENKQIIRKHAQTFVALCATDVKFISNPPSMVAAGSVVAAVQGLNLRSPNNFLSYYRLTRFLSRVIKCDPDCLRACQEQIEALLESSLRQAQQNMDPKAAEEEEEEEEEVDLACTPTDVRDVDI
Details: not given
The class given is protein-complex assay.
For `c1cc2c3cnc(Nc4ccc(N5CCNCC5)cn4)nc3n(C3CCCCC3)c2cn1`, the pIC50 was 8.30.
For the compound `CS(=O)(=O)CC1CCN(c2ccc(Nc3ncc4c5ccncc5n([C@H]5CC[C@H](C)CC5)c4n3)nn2)CC1`, the pIC50 is 8.05.
Still for that read-out and setting: next, `C[C@H]1CC[C@H](n2c3cnccc3c3cnc(Nc4ccc(N5CCNCC5)nc4)nc32)CC1`: 8.52; `C[C@H]1CC[C@H](n2c3cnccc3c3cnc(Nc4ccc(N5CCNCC5)nn4)nc32)CC1`: 8.70; `c1cc2c3cnc(Nc4ccc(N5CCNCC5)cn4)nc3n(C3CCCC3)c2cn1`: 8.52.
On the same count and under the same terms, with `C[C@@H](CO)n1c2cnccc2c2cnc(Nc3ccc(N4CCNCC4)cn3)nc21` the figure was 7.40; with `C[C@H]1CC[C@H](n2c3cnccc3c3cnc(Nc4ccc(N5CCNCC5)cn4)nc32)CC1`, 8.15; with `O=c1[nH]ccc2c3cnc(Nc4ccc(N5CCNCC5)cn4)nc3n(C3CCCC3)c12`, 8.30.
The same measure, in the same setting: with `Cc1nccc2c3cnc(Nc4ccc(N5CCNCC5)cn4)nc3n(C3CCCC3)c12` the figure was 7.70.

A further data set addresses CYP3A4 (Homo sapiens, UniProt P08684). Put plainly: Inhibition of CYP3A4 (unknown origin) at 3 uM. The format is ADME.
Details: not given
`c1cc2c3cnc(Nc4ccc(N5CCNCC5)cn4)nc3n(C3CCCCC3)c2cn1`: testing at 3 µM gave an inhibition of 82%.
Still for that read-out and setting: next, `c1cc2c3cnc(Nc4ccc(N5CCNCC5)cn4)nc3n(C3CCCC3)c2cn1`: 90%; `C[C@@H](CO)n1c2cnccc2c2cnc(Nc3ccc(N4CCNCC4)cn3)nc21`: 17%; `C[C@H]1CC[C@H](n2c3cnccc3c3cnc(Nc4ccc(N5CCNCC5)cn4)nc32)CC1`: 20%.
Regarding `O=c1[nH]ccc2c3cnc(Nc4ccc(N5CCNCC5)cn4)nc3n(C3CCCC3)c12`, the inhibition (in general, the relative decrease from the control value, in per cent) at 3 µM is 18%.
In turn, `Cc1nccc2c3cnc(Nc4ccc(N5CCNCC5)cn4)nc3n(C3CCCC3)c12` showed an inhibition at 3 µM of less than 10%.

A further data set has as its target Cytochrome P450 3A4 (Homo sapiens, UniProt P08684). Briefly: Inhibition of CYP3A4 (unknown origin). The class given is ADME.
Details: not given
The compound `c1cc2c3cnc(Nc4ccc(N5CCNCC5)cn4)nc3n(C3CCCC3)c2cn1` gave a pIC50 of 6.26.
Take `C[C@@H](CO)n1c2cnccc2c2cnc(Nc3ccc(N4CCNCC4)cn3)nc21`: the pIC50 is less than 5.00.
Still for that read-out and setting: with `C[C@H]1CC[C@H](n2c3cnccc3c3cnc(Nc4ccc(N5CCNCC5)cn4)nc32)CC1` the figure was less than 5.00; with `Cc1nccc2c3cnc(Nc4ccc(N5CCNCC5)cn4)nc3n(C3CCCC3)c12`, less than 5.00.

The next data set has as its system MOLM-13. Briefly: Antiproliferative activity against human MOLM13 cells harboring FLT3 ITD mutant assessed as incorporation of [3H]thymidine into DNA after 72 hrs by beta-plate counting analysis. The format is functional, cell-based.
Details: not given
Regarding `CS(=O)(=O)CC1CCN(c2ccc(Nc3ncc4c5ccncc5n([C@H]5CC[C@H](C)CC5)c4n3)nn2)CC1`, the pIC50 was 7.52.
On the same count and under the same terms, next, `C[C@H]1CC[C@H](n2c3cnccc3c3cnc(Nc4ccc(N5CCNCC5)nc4)nc32)CC1`: 8.30.
As for `C[C@H]1CC[C@H](n2c3cnccc3c3cnc(Nc4ccc(N5CCNCC5)nn4)nc32)CC1`, the pIC50 was 7.89.
The same measure, in the same setting: next, `c1cc2c3cnc(Nc4ccc(N5CCNCC5)cn4)nc3n(C3CCCC3)c2cn1`: 8.30; `C[C@H]1CC[C@H](n2c3cnccc3c3cnc(Nc4ccc(N5CCNCC5)cn4)nc32)CC1`: 7.89.
Consider `O=c1[nH]ccc2c3cnc(Nc4ccc(N5CCNCC5)cn4)nc3n(C3CCCC3)c12`, for which the pIC50 is 8.30.
Same read-out and setting: next, `Cc1nccc2c3cnc(Nc4ccc(N5CCNCC5)cn4)nc3n(C3CCCC3)c12`: 8.30.

System in another data set: not listed separately
Put plainly: Antiproliferative activity against Rb-negative human MDA-MB-436 cells assessed as incorporation of [3H]thymidine into DNA after 72 hrs by beta-plate counting analysis. The class given is functional.
Details: not given
Take `c1cc2c3cnc(Nc4ccc(N5CCNCC5)cn4)nc3n(C3CCCCC3)c2cn1`: the pIC50 was 6.27.
Still for that read-out and setting: next, `CS(=O)(=O)CC1CCN(c2ccc(Nc3ncc4c5ccncc5n([C@H]5CC[C@H](C)CC5)c4n3)nn2)CC1`: 5.00; `C[C@H]1CC[C@H](n2c3cnccc3c3cnc(Nc4ccc(N5CCNCC5)nc4)nc32)CC1`: 7.42; `C[C@H]1CC[C@H](n2c3cnccc3c3cnc(Nc4ccc(N5CCNCC5)nn4)nc32)CC1`: 6.00.
On the same count and under the same terms, next, `c1cc2c3cnc(Nc4ccc(N5CCNCC5)cn4)nc3n(C3CCCC3)c2cn1`: 5.75.
On the same count and under the same terms, with `C[C@@H](CO)n1c2cnccc2c2cnc(Nc3ccc(N4CCNCC4)cn3)nc21` the figure was 4.52; with `C[C@H]1CC[C@H](n2c3cnccc3c3cnc(Nc4ccc(N5CCNCC5)cn4)nc32)CC1`, 5.92.
For `O=c1[nH]ccc2c3cnc(Nc4ccc(N5CCNCC5)cn4)nc3n(C3CCCC3)c12`, the pIC50 is 5.68.
`Cc1nccc2c3cnc(Nc4ccc(N5CCNCC5)cn4)nc3n(C3CCCC3)c12`: the pIC50 is 5.47.

System in another data set: not listed separately
Briefly: Clearance in iv dosed rat. The class given is ADME, organism-based. As to conditions: in vivo. A digest of the protocol: as §1
With `CS(=O)(=O)CC1CCN(c2ccc(Nc3ncc4c5ccncc5n([C@H]5CC[C@H](C)CC5)c4n3)nn2)CC1`, the clearance – broadly, the rate of elimination divided by the concentration – was 3.33 mL/min/kg.
The same measure, in the same setting: with `C[C@H]1CC[C@H](n2c3cnccc3c3cnc(Nc4ccc(N5CCNCC5)nn4)nc32)CC1` the figure was 5.83 mL/min/kg.
On to `c1cc2c3cnc(Nc4ccc(N5CCNCC5)cn4)nc3n(C3CCCC3)c2cn1`, for which the clearance is 16.3 mL/min/kg.
